Paper PMC3895945 (Nuclear medicine and biology, 2013)

Tests used:
9L tumors [1] = experiment: Dynamic small animal PET imaging in rats bearing 9L tumors; type: in vivo, Fisher rats; conditions: for maximum tumor-to-muscle ratio: PET region-of-interest analysis; for maximum tumor-to-muscle ratio / time to maximum tumor uptake: 9L tumors; for time to maximum tumor uptake / tumor uptake kinetics and retention: PET time-activity curves; for tumor uptake kinetics and retention: result in words
9L glioma cells = experiment: In vitro uptake studies in 9L cells; type: cell-based; conditions: for uptake in 9L cells: result in words; for uptake relative to that of FET: 9L glioma cells, 5-120 min incubation at 37 °C
Summary of the method: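 9L gliosarcoma cells were grown in DMEM with 10 % FBS (37 °C, 5 % CO2) and plated at 2.0 × 10^5 cells/well 24 h ahead. Cells were washed with warm PBS containing Ca2+/Mg2+, then given radiolabeled test compound in PBS (~500,000 cpm/mL/well) at 37 °C for 5, 30, 60 or 120 min. They were washed with ice-cold PBS, lysed in 0.1N NaOH and gamma-counted. Uptake was normalised to protein (modified Lowry) as %uptake/100 μg protein, in triplicate.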

In vitro metabolism [2] = type: in vitro ADME, rat; conditions: for half-life: Fisher 344, rat, fresh heparinized rat whole blood
Summary of the method: (§1)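 Radiolabeled test compound (~3 MBq in 50 μL PBS) was added to 1.0 mL preheated blood or a PBS control at 37 °C. Rat blood was freshly drawn from anesthetized Fisher 344 rats into heparin (100 unit/mL); heparinized human blood had been stored at −70 °C. Aliquots taken at 5–120 min were deproteinized with 1 % picric acid and centrifuged. Supernatant was analysed by C-18 radio-HPLC. Percent intact compound versus time was fitted to first-order kinetics.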

[3] = In vivo metabolism studies of FET prodrugs in Fisher 344 rats; conditions: blood drawn 5 min after intravenous injection
Summary of the method: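 Fisher 344 rats received ~37 MBq radiolabeled test compound intravenously. Blood was drawn from the heart 5 min post-injection. 50 μL aliquots were deproteinized with 1 % picric acid and centrifuged at 12,000g. Supernatant was run on C-18 HPLC (CH3CN/0.1 % formic acid), and fractions were gamma-counted. Parent and radio-metabolites were identified by retention time.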

9L tumors [4] = experiment: In vivo biodistribution in Fisher rats with 9L glioma tumors; parameters: species or system Fischer 344 rats; conditions: for Tissue distribution Tumor: 9L tumor; for tumor uptake kinetics and retention: biodistribution 30 to 60 min, result in words; for Tumor/Blood / Tumor/Brain / Tumor/Muscle: ratio; for time to maximum uptake in the tumors: biodistribution, 9L tumors
In vitro metabolism [5] = type: in vitro ADME, human
Summary of the method: as §1

[6] = 30 min after intravenous injection
[7] = 60 min after intravenous injection
[8] = 30 min after intravenous injection, listed as FET-Ala([^18F]3)

N[C@@H](Cc1ccc(OCC[18F])cc1)C(=O)O [FET ([^18F]1), O-(2-[^18F]fluoroethyl)-L-tyrosine, reference compound]
maximum tumor-to-muscle ratio (9L tumors [1]): 5 | time to maximum tumor uptake (9L tumors [1]): ≤ 20 min | tumor uptake kinetics and retention (9L tumors [1]): long retention | uptake in 9L cells (9L glioma cells): high uptake

CC(=O)N[C@@H](Cc1ccc(OCC[18F])cc1)C(=O)O [AcFET ([^18F]4), N-acetyl O-(2-[^18F]fluoroethyl)-L-tyrosine]
half-life (In vitro metabolism [2]): 77.5 min | maximum tumor-to-muscle ratio (9L tumors [1]): < 5 | time to maximum tumor uptake (9L tumors [1]): 60 min | tumor uptake kinetics and retention (9L tumors [1]): slower kinetics | metabolized to FET [3]: 66% | uptake in 9L cells (9L glioma cells): negligible uptake | uptake relative to that of FET (9L glioma cells): less than 1% | Tissue distribution Tumor (9L tumors [4]; [6]): 0.61 ± 0.13 % ID/g | Tissue distribution Tumor (9L tumors [4]; [7]): 0.85 ± 0.09 % ID/g | Tissue distribution Blood (9L tumors [4]; [6]): 0.69 ± 0.03 % ID/g | Tissue distribution Bone (9L tumors [4]; [6]): 0.32 ± 0.01 % ID/g | Tissue distribution Brain (9L tumors [4]; [6]): 0.26 ± 0.01 % ID/g | Tissue distribution Heart (9L tumors [4]; [6]): 0.60 ± 0.03 % ID/g | Tissue distribution Kidney (9L tumors [4]; [6]): 0.70 ± 0.07 % ID/g | Tissue distribution Liver (9L tumors [4]; [6]): 0.64 ± 0.01 % ID/g | Tissue distribution Lung (9L tumors [4]; [6]): 0.55 ± 0.04 % ID/g | Tissue distribution Muscle (9L tumors [4]; [6]): 0.45 ± 0.02 % ID/g | Tissue distribution Pancreas (9L tumors [4]; [6]): 2.54 ± 0.11 % ID/g | Tissue distribution Skin (9L tumors [4]; [6]): 0.48 ± 0.01 % ID/g | Tissue distribution Spleen (9L tumors [4]; [6]): 0.66 ± 0.02 % ID/g | Tissue distribution Blood (9L tumors [4]; [7]): 0.62 ± 0.01 % ID/g | Tissue distribution Bone (9L tumors [4]; [7]): 0.33 ± 0.01 % ID/g | Tissue distribution Brain (9L tumors [4]; [7]): 0.36 ± 0.03 % ID/g | Tissue distribution Heart (9L tumors [4]; [7]): 0.56 ± 0.02 % ID/g | Tissue distribution Kidney (9L tumors [4]; [7]): 0.57 ± 0.05 % ID/g | Tissue distribution Liver (9L tumors [4]; [7]): 0.56 ± 0.01 % ID/g | Tissue distribution Lung (9L tumors [4]; [7]): 0.51 ± 0.01 % ID/g | Tissue distribution Muscle (9L tumors [4]; [7]): 0.49 ± 0.01 % ID/g | Tissue distribution Pancreas (9L tumors [4]; [7]): 2.23 ± 0.51 % ID/g | Tissue distribution Skin (9L tumors [4]; [7]): 0.44 ± 0.01 % ID/g | Tissue distribution Spleen (9L tumors [4]; [7]): 0.65 ± 0.06 % ID/g | tumor uptake kinetics and retention (9L tumors [4]): slower uptake kinetics | Tumor/Blood (9L tumors [4]; [6]): 0.88 ± 0.19 | Tumor/Brain (9L tumors [4]; [6]): 2.35 ± 0.51 | Tumor/Muscle (9L tumors [4]; [6]): 1.36 ± 0.30 | Tumor/Blood (9L tumors [4]; [7]): 1.37 ± 0.15 | Tumor/Brain (9L tumors [4]; [7]): 2.36 ± 0.32 | Tumor/Muscle (9L tumors [4]; [7]): 1.73 ± 0.19 | stability in human blood (In vitro metabolism [5]; human blood, 37 °C): completely stable

N[C@@H](Cc1ccc(OCC[18F])cc1)C(=O)NCC(=O)O [FET-Gly ([^18F]2), O-(2-[^18F]fluoroethyl)-L-tyrosyl-L-glycine]
t1/2 Rat blood (In vitro metabolism [2]; hydrolysis to FET in rat blood at 37 °C, average of two experiments): 17.3 min | maximum tumor-to-muscle ratio (9L tumors [1]): 5 | time to maximum tumor uptake (9L tumors [1]): ≤ 20 min | tumor uptake kinetics and retention (9L tumors [1]): washout | metabolized to FET [3]: 72% | uptake in 9L cells (9L glioma cells): negligible uptake | uptake relative to that of FET (9L glioma cells): less than 1% | Tissue distribution Tumor (9L tumors [4]; [6]): 0.81 ± 0.30 % ID/g | Tissue distribution Tumor (9L tumors [4]; [7]): 0.56 ± 0.33 % ID/g | Tissue distribution Blood (9L tumors [4]; [6]): 0.72 ± 0.02 % ID/g | Tissue distribution Bone (9L tumors [4]; [6]): 0.41 ± 0.01 % ID/g | Tissue distribution Brain (9L tumors [4]; [6]): 0.33 ± 0.02 % ID/g | Tissue distribution Heart (9L tumors [4]; [6]): 0.67 ± 0.03 % ID/g | Tissue distribution Kidney (9L tumors [4]; [6]): 0.57 ± 0.01 % ID/g | Tissue distribution Liver (9L tumors [4]; [6]): 0.67 ± 0.02 % ID/g | Tissue distribution Lung (9L tumors [4]; [6]): 0.59 ± 0.01 % ID/g | Tissue distribution Muscle (9L tumors [4]; [6]): 0.52 ± 0.04 % ID/g | Tissue distribution Pancreas (9L tumors [4]; [6]): 2.74 ± 0.39 % ID/g | Tissue distribution Skin (9L tumors [4]; [6]): 0.44 ± 0.03 % ID/g | Tissue distribution Spleen (9L tumors [4]; [6]): 0.76 ± 0.05 % ID/g | Tissue distribution Blood (9L tumors [4]; [7]): 0.74 ± 0.06 % ID/g | Tissue distribution Bone (9L tumors [4]; [7]): 0.45 ± 0.04 % ID/g | Tissue distribution Brain (9L tumors [4]; [7]): 0.47 ± 0.06 % ID/g | Tissue distribution Heart (9L tumors [4]; [7]): 0.68 ± 0.05 % ID/g | Tissue distribution Kidney (9L tumors [4]; [7]): 0.57 ± 0.05 % ID/g | Tissue distribution Liver (9L tumors [4]; [7]): 0.66 ± 0.05 % ID/g | Tissue distribution Lung (9L tumors [4]; [7]): 0.62 ± 0.06 % ID/g | Tissue distribution Muscle (9L tumors [4]; [7]): 0.67 ± 0.06 % ID/g | Tissue distribution Pancreas (9L tumors [4]; [7]): 2.92 ± 0.44 % ID/g | Tissue distribution Skin (9L tumors [4]; [7]): 0.46 ± 0.01 % ID/g | Tissue distribution Spleen (9L tumors [4]; [7]): 0.80 ± 0.12 % ID/g | washout from 9L tumors (9L tumors [4]; at 60 min (from 30 min)): 31% | time to maximum uptake in the tumors (9L tumors [4]): ≤ 30 min | Tumor/Blood (9L tumors [4]; [6]): 1.13 ± 0.42 | Tumor/Brain (9L tumors [4]; [6]): 2.45 ± 0.92 | Tumor/Muscle (9L tumors [4]; [6]): 1.56 ± 0.59 | Tumor/Blood (9L tumors [4]; [7]): 0.76 ± 0.45 | Tumor/Brain (9L tumors [4]; [7]): 1.19 ± 0.72 | Tumor/Muscle (9L tumors [4]; [7]): 0.84 ± 0.50 | t1/2 Human blood (In vitro metabolism [5]; hydrolysis to FET in human blood at 37 °C, average of two experiments): 22.7 min

C[C@H](NC(=O)[C@@H](N)Cc1ccc(OCC[18F])cc1)C(=O)O [FET-Ala ([^18F]3), O-(2-[^18F]fluoroethyl)-L-tyrosyl-L-alanine]
half-life (In vitro metabolism [2]): 5.8 min | maximum tumor-to-muscle ratio (9L tumors [1]): 5 | time to maximum tumor uptake (9L tumors [1]): ≤ 20 min | tumor uptake kinetics and retention (9L tumors [1]): long retention | metabolized to FET [3]: 79% | uptake in 9L cells (9L glioma cells): negligible uptake | uptake relative to that of FET (9L glioma cells): less than 1% | Tissue distribution Tumor (9L tumors [4]; [6]): 1.18 ± 0.10 % ID/g | Tissue distribution Tumor (9L tumors [4]; [7]): 1.10 ± 0.29 % ID/g | Tissue distribution Blood (9L tumors [4]; [6]): 0.72 ± 0.03 % ID/g | Tissue distribution Bone (9L tumors [4]; [6]): 0.41 ± 0.03 % ID/g | Tissue distribution Brain (9L tumors [4]; [6]): 0.31 ± 0.01 % ID/g | Tissue distribution Heart (9L tumors [4]; [6]): 0.67 ± 0.03 % ID/g | Tissue distribution Kidney (9L tumors [4]; [6]): 0.58 ± 0.02 % ID/g | Tissue distribution Liver (9L tumors [4]; [6]): 0.66 ± 0.02 % ID/g | Tissue distribution Lung (9L tumors [4]; [6]): 0.62 ± 0.02 % ID/g | Tissue distribution Muscle (9L tumors [4]; [6]): 0.54 ± 0.01 % ID/g | Tissue distribution Pancreas (9L tumors [4]; [6]): 3.06 ± 0.38 % ID/g | Tissue distribution Skin (9L tumors [4]; [6]): 0.69 ± 0.20 % ID/g | Tissue distribution Spleen (9L tumors [4]; [6]): 0.74 ± 0.06 % ID/g | Tissue distribution Blood (9L tumors [4]; [7]): 0.72 ± 0.03 % ID/g | Tissue distribution Bone (9L tumors [4]; [7]): 0.46 ± 0.03 % ID/g | Tissue distribution Brain (9L tumors [4]; [7]): 0.38 ± 0.02 % ID/g | Tissue distribution Heart (9L tumors [4]; [7]): 0.66 ± 0.03 % ID/g | Tissue distribution Kidney (9L tumors [4]; [7]): 0.57 ± 0.02 % ID/g | Tissue distribution Liver (9L tumors [4]; [7]): 0.65 ± 0.02 % ID/g | Tissue distribution Lung (9L tumors [4]; [7]): 0.61 ± 0.03 % ID/g | Tissue distribution Muscle (9L tumors [4]; [7]): 0.60 ± 0.03 % ID/g | Tissue distribution Pancreas (9L tumors [4]; [7]): 3.52 ± 0.26 % ID/g | Tissue distribution Skin (9L tumors [4]; [7]): 0.73 ± 0.16 % ID/g | Tissue distribution Spleen (9L tumors [4]; [7]): 0.71 ± 0.03 % ID/g | tumor uptake kinetics and retention (9L tumors [4]): long retention | time to maximum uptake in the tumors (9L tumors [4]): ≤ 30 min | Tumor/Blood (9L tumors [4]; [6]): 1.6 | Tumor/Brain (9L tumors [4]; [6]): 3.8 | Tumor/Muscle (9L tumors [4]; [6]): 2.2 | Tumor/Blood (9L tumors [4]; [8]): 1.64 ± 0.15 | Tumor/Brain (9L tumors [4]; [8]): 3.81 ± 0.35 | Tumor/Muscle (9L tumors [4]; [8]): 2.18 ± 0.19 | Tumor/Blood (9L tumors [4]; [7]): 1.53 ± 0.41 | Tumor/Brain (9L tumors [4]; [7]): 2.89 ± 0.78 | Tumor/Muscle (9L tumors [4]; [7]): 1.83 ± 0.49 | half-life (In vitro metabolism [5]; human, heparinized human whole blood): 0.8 min

O=C[C@H]([18F])[C@@H](O)[C@H](O)[C@H](O)CO [FDG, 2-[^18F]fluoro-2-deoxy-D-glucose, reference compound]
tumor uptake kinetics and retention (9L tumors [1]): continuously increasing tumor uptake
